# Reference: publication PMC3397176 (Journal of Medicinal Chemistry, 2012)
# Values joined by “and” are separate entries in the source; they are usually repeats but may differ in a detail not shown here. Equal values may be shown once.
# Columns and labels:
# [1] = target: Bcl-xL (Homo sapiens, UniProt Q07817); assay: FP-based competitive binding assay, Bcl-xL; details: Bcl-2 and Bcl-xL
# [2] = Aqueous solubility; format: physicochemical
# [3] = target: Bcl-2 (Homo sapiens, UniProt P10415); assay: FP-based competitive binding assay, Bcl-2
# Chain of Bcl-2 (P10415 whole entry): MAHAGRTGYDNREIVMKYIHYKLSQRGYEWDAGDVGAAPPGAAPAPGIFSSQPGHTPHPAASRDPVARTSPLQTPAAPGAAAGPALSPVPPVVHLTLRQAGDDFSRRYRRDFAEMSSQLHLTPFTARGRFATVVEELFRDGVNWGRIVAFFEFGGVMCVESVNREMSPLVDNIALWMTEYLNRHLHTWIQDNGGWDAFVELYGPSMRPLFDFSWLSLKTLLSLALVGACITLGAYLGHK
# [4] = test system: H146 small-cell lung cancer cell line; assay: Cell growth assay; format: cell-based, Human; details: H146 and H1417
# [5] = test system: H146 cancer cell line; assay: Cell death assay; format: cell-based, Human; details: H146, 24 h, trypan blue
# Procedure, shortened: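 Human small cell lung cancer H146 cells from ATCC, grown in RPMI-1640 with 10% FBS, exposed to test compound for 24 h. Cells then collected and stained with trypan blue. Blue-stained or morphologically unhealthy cells were scored as dead, with at least 100 cells counted per sample.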
# [6] = test system: cleavage of PARP and caspase-3 in the H146 cell line; assay: Western blotting of PARP and caspase-3 cleavage, H146; format: cell-based, Human; details: H146, 24 h, as low as
# Procedure, shortened: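 H146 cells (RPMI-1640, 10% FBS) treated with test compound for 24 h, then lysed on ice for 20 min in RIPA buffer (PBS, 1% NP40, 0.5% Na-deoxycholate, 0.1% SDS) with […] and protease inhibitors. Cleared lysates were protein-quantified, run on 4–20% SDS-PAGE and transferred to PVDF. Blots were blocked in 5% milk and probed with rabbit anti-PARP, anti-caspase-3 and anti-GAPDH, then HRP secondary and chemiluminescence.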
# Chain of Bcl-xL (Q07817 whole entry): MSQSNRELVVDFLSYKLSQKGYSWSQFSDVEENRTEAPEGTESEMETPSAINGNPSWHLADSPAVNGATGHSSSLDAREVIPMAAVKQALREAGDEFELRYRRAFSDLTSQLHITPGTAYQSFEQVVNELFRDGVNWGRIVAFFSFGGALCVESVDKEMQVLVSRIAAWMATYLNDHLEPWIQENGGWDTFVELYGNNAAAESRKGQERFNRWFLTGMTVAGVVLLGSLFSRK
smiles,measurement,setting,value
"CN(C)CCC(CSc1ccccc1)Nc1ccc(S(=O)(=O)NC(=O)c2ccc(N3CCN(c4cccc(-c5c(-c6ccc(Cl)cc6)cn(CC[C@H](O)CO)c5C(=O)NCCCN5CCN(C)CC5)c4)CC3)cc2)cc1[N+](=O)[O-] (stereo in doubt) [Compound 6, 4-(4-Chlorophenyl)-1-((S)-3,4-dihydroxybutyl)-3-(3-(4-(4-(((4-(((S)-4-(dimethylamino)-1-(phenylthio)butan-2-yl)amino)-3-nitrophenyl)sulfonyl)carbamoyl)phenyl)piperazin-1-yl)phenyl)-N-(3-(4-methylpiperazin-1-yl)propyl)-1H-pyrrole-2-carboxamide]",times more potent than either 4 or 5 in binding,[1],"> 10,000"
"CN1CCN(CCCNC(=O)c2c(-c3ccccc3)c(-c3ccc(Cl)cc3)cn2CC[C@H](O)CO)CC1 [Compound 4, (S)-4-(4-chlorophenyl)-1-(3,4-dihydroxybutyl)-N-(3-(4-methylpiperazin-1-yl)propyl)-3-phenyl-1H-pyrrole-2-carboxamide]",aqueous solubility,[2],excellent aqueous solubility
"CN(C)CC[C@H](CSc1ccccc1)Nc1ccc(S(=O)(=O)Nc2ccc(NCCNc3cccc(-c4c(-c5ccc(Cl)cc5)cn(CC[C@H](O)CO)c4C(=O)NCCCN4CCN(C)CC4)c3)cc2)cc1[N+](=O)[O-] [Compound 11, 4-(4-Chlorophenyl)-1-((S)-3,4-dihydroxybutyl)-3-(3-((2-((4-(4-(((R)-4-(dimethylamino)-1-(phenylthio)butan-2-yl)amino)-3-nitrophenylsulfonamido)phenyl)amino)ethyl)amino)phenyl)-N-(3-(4-methylpiperazin-1-yl)propyl)-1H-pyrrole-2-carboxamide]",times less potent than 7 in binding,"[3]; Bcl-2/Bcl-xL, protein not specified",at least 10
"CN(C)CC[C@H](CSc1ccccc1)Nc1ccc(S(=O)(=O)Nc2ccc(N3CCN(c4ccc(-c5c(-c6ccc(Cl)cc6)cn(CC[C@H](O)CO)c5C(=O)NCCCN5CCN(C)CC5)cc4)CC3)cc2)cc1[N+](=O)[O-] [Compound 12, 4-(4-Chlorophenyl)-1-((S)-3,4-dihydroxybutyl)-3-(4-(4-(4-(4-(((R)-4-(dimethylamino)-1-(phenylthio)butan-2-yl)amino)-3-nitrophenylsulfonamido)phenyl)piperazin-1-yl)phenyl)-N-(3-(4-methylpiperazin-1-yl)propyl)-1H-pyrrole-2-carboxamide]",times less potent than 7 in binding to Bcl-2,[3],> 10
"CN(C)CC[C@H](CSc1ccccc1)Nc1ccc(S(=O)(=O)Nc2ccc(N3CCN(Cc4ccccc4-c4ccc(Cl)cc4)CC3)cc2)cc1[N+](=O)[O-] [Compound 13, (R)-N-(4-(4-((4'-Chloro-[1,1'-biphenyl]-2-yl)methyl)piperazin-1-yl)phenyl)-4-((4-(dimethylamino)-1-(phenylthio)butan-2-yl)amino)-3-nitrobenzenesulfonamide]",affinity times weaker than that of 1,[3]; Bcl-2 and Bcl-xL,> 10
"CN(C)CC[C@H](CSc1ccccc1)Nc1ccc(S(=O)(=O)Nc2ccc(N3CCN(c4cccc(-c5c(-c6ccc(Cl)cc6)cn(C)c5C(=O)NCCCN5CCN(C)CC5)c4)CC3)cc2)cc1[N+](=O)[O-] [Compound 16, (R)-4-(4-Chlorophenyl)-3-(3-(4-(4-(4-((4-(dimethylamino)-1-(phenylthio)butan-2-yl)amino)-3-nitrophenylsulfonamido)phenyl)piperazin-1-yl)phenyl)-1-methyl-N-(3-(4-methylpiperazin-1-yl)propyl)-1H-pyrrole-2-carboxamide]",times more potent than 7 in cell growth inhibition,[4],3–5
"CCOC(=O)c1c(-c2cccc(N3CCN(c4ccc(NS(=O)(=O)c5ccc(N[C@H](CCN(C)C)CSc6ccccc6)c([N+](=O)[O-])c5)cc4)CC3)c2)c(-c2ccc(Cl)cc2)cn1C [Compound 19, (R)-Ethyl 4-(4-chlorophenyl)-3-(3-(4-(4-(4-((4-(dimethylamino)-1-(phenylthio)butan-2-yl)-amino)-3-nitrophenylsulfonamido)phenyl)piperazin-1-yl)phenyl)-1-methyl-1H-pyrrole-2-carboxylate]",times less potent than 17 in binding to Bcl-2,[3],10
same,times less potent than 17 in cell growth inhibition,[4],10
"CN(C)CC[C@H](CSc1ccccc1)Nc1ccc(S(=O)(=O)Nc2ccc(N3CCN(c4cccc(-c5c(-c6ccc(Cl)cc6)cn(C)c5C(=O)O)c4)CC3)cc2)cc1[N+](=O)[O-] [Compound 20, (R)-4-(4-Chlorophenyl)-3-(3-(4-(4-(4-((4-(dimethylamino)-1-(phenylthio)butan-2-yl)amino)-3-nitrophenylsulfonamido)phenyl)piperazin-1-yl)phenyl)-1-methyl-1H-pyrrole-2-carboxylic acid]",cell death induction,[5],effectively induce cell death in a dose-dependent manner
"CCc1c(-c2ccc(Cl)cc2)c(-c2cccc(N3CCN(c4ccc(NS(=O)(=O)c5ccc(N[C@H](CCN(C)C)CSc6ccccc6)c([N+](=O)[O-])c5)cc4)CC3)c2)c(C(=O)O)n1C [Compound 21, (R)-4-(4-Chlorophenyl)-3-(3-(4-(4-(4-((4-(dimethylamino)-1-(phenylthio)butan-2-yl)amino)-3-nitrophenylsulfonamido)phenyl)piperazin-1-yl)phenyl)-5-ethyl-1-methyl-1H-pyrrole-2-carboxylic acid]",cell death induction,[5],effectively induce cell death in a dose-dependent manner
same,concentration inducing substantial/robust cell death,[5],30 to 100 nM and 30 nM
same,concentration inducing cleavage of PARP and caspase-3,[6],100 nM
